From the M2OR odorant receptor database come the findings set out here.

The target of this assay is T1, OR10S1 (Homo sapiens) (UniProt Q8NGN2).
T1 sequence (whole entry): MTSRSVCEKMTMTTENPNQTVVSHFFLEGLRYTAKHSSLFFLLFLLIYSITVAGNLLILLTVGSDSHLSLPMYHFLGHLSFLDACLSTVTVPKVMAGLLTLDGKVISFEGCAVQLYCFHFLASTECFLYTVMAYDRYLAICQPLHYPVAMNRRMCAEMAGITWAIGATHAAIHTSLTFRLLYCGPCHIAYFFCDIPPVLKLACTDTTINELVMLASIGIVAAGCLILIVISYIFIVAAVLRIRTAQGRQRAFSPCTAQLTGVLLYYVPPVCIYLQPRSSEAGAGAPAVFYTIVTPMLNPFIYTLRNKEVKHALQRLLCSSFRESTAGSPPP
The note with it: stereoisomer not certain. In short, it runs like this: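 Each entry records the cell line, G-protein, co-transfected protein and tags used. Methods varied with the source, often transient luciferase assays in mammalian cell lines. A receptor–molecule pair is called responsive (active) if the original authors judged its signal statistically different from baseline and non-responsive (inactive) otherwise.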
Turning to `CCCCCCCCCCCCCCCC(=O)OCC`, the “odorant receptor agonist call” value is “inactive”.
Then `CCCCCCCCCCCCCCC(=O)O`, with “inactive”.
To `CCCCCCCCCCCCO` belongs “active”.
To `CCCCCCCCCCCCCCCCCC(=O)OCC` belongs “inactive”; to `CCCCCCCCCCCCCCCCCC(=O)OC`, “inactive”; to `C=C(C)C1CC=C(C)CC1` (stereo unspecified), “inactive”.
As for `CC(O)C(=O)[O-].[H+]` (stereo unspecified), the “odorant receptor agonist call” value was “inactive”.
On to `CCCCCCCCCCCCCC(=O)OCC`, for which the “odorant receptor agonist call” value was “inactive”.
Then `CC(C)=CCCC(C)=CCO`, with “active”.
To `CCCCC(=O)C(C)=O` belongs “inactive”.
To `CCCCCCCCCCCCCCCC(=O)[O-].[H+]` belongs “inactive”; to `CCCO`, “inactive”; to `CC(=O)O`, “inactive”.
Take `CCCCCCCCCCCCCC(=O)O`: the “odorant receptor agonist call” value was “inactive”.
With `CCCC(=O)CC`, the “odorant receptor agonist call” value was “inactive”.
`CCCCCCCC(=O)OC`: the “odorant receptor agonist call” value is “inactive”.
Then `Cc1ccc(C(C)C)cc1`, with “inactive”.
To `CC1=CCC2CC1C2(C)C` (stereo unspecified) belongs “inactive”; to `CCCCCCCC(=O)OCC`, “inactive”.
Then `CC(C)=CCCC(C)=CCCC(C)=CCO`, with “inactive”.
For the compound `CCCCCCCCCCCC(=O)O`, the “odorant receptor agonist call” value is “inactive”.
To `CCCCOCC(C)O` (stereo unspecified) belongs “inactive”; to `CCCCCCCCCCCCCC(=O)OC`, “inactive”; to `Cc1cnc(C)cn1`, “inactive”.
Then `CCC(=O)O`, with “inactive”; and `C=C1CCC2CC1C2(C)C` (stereo unspecified), with “inactive”.
